Tests used:
PI3 Kinase (p110a/p85a) = PI3 Kinase (p110a/p85a) (Homo sapiens, UniProt P42336); test: Kinase activity screening; assay type: biochemical; details: FX-9 at 2.5 μM, ATP at Km (200 μM)
Method in brief: (§1)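 Radiometric substrate-phosphorylation screen covering a panel of 58 human kinases run by a contract service. […] Activity is given as a percentage of mean activity in positive control samples (100%). Values <30% were scored strong hits, 30–70% partial hits and >70% no hit.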

Rsk1 = Rsk1 (Homo sapiens, UniProt Q15418); test: Kinase activity screening; assay type: biochemical; details: FX-9 at 2.5 μM, ATP at Km (45 μM)
Method in brief: (§2)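 Radiometric kinase-panel screen of 58 human kinases, measuring substrate phosphorylation. […] Activity is given as % of the mean positive-control kinase activity (100%). Below 30% counts as a strong hit, 30–70% as a partial hit, and above 70% as no hit.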

CDK1/cyclinB = CDK1/cyclinB (Homo sapiens, UniProt P06493); test: Kinase activity screening; assay type: biochemical; details: FX-9 at 2.5 μM, ATP at Km (45 μM)
Method in brief: as §1

JAK2 = JAK2 (Homo sapiens, UniProt O60674); test: Kinase activity screening; assay type: biochemical; details: FX-9 at 2.5 μM, ATP at Km (45 μM)
Chain of JAK2 (O60674 whole entry): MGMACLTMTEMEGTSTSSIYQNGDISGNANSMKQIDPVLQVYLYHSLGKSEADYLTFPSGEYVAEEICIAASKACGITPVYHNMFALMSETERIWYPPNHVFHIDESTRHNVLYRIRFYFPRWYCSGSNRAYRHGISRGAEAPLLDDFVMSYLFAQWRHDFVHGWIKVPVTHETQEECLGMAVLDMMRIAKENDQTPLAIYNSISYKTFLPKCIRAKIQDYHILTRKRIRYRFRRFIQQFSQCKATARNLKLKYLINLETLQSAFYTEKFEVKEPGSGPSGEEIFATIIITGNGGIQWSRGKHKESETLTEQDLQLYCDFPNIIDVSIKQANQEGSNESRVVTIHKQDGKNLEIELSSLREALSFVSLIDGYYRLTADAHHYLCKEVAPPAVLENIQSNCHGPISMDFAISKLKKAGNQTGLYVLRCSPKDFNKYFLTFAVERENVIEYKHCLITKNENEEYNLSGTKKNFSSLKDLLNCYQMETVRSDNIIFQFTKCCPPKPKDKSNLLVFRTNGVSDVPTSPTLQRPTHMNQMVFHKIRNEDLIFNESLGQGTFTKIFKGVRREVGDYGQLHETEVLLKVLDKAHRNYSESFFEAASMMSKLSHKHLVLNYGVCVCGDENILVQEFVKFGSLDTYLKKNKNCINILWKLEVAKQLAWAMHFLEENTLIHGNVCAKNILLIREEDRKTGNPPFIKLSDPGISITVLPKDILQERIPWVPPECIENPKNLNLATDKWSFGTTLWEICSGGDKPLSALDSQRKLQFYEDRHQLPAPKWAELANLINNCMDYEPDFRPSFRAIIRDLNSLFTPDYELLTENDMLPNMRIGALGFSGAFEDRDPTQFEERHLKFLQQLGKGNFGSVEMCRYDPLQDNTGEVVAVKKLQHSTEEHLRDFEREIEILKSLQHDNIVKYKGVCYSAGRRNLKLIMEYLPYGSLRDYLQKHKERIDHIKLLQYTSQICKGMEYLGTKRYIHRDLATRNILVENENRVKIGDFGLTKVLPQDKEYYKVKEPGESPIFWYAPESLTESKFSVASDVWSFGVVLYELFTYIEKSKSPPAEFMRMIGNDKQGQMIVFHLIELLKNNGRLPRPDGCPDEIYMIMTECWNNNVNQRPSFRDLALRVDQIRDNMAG
Method in brief: as §1

mTOR = mTOR (Homo sapiens, UniProt P42345); test: Kinase activity screening; assay type: biochemical; details: FX-9 at 2.5 μM, ATP at Km (70 μM)
Method in brief: as §2

CK2α2 = CK2α2 (Homo sapiens, UniProt P19784); test: Kinase activity screening; assay type: biochemical; details: FX-9 at 2.5 μM, ATP at Km (10 μM)
Chain of CK2α2 (P19784 whole entry): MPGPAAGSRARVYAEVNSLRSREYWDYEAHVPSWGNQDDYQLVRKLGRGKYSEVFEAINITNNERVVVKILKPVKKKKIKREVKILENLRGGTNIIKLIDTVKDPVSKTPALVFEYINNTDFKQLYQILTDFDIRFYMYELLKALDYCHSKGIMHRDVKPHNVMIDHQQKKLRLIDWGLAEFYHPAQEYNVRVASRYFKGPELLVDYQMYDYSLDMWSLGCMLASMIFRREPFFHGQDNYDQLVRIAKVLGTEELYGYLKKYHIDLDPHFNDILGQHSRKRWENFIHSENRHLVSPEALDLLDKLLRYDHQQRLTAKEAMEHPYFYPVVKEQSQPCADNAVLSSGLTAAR
Method in brief: as §1

CDK6/cyclinD3 = CDK6/cyclinD3 (Homo sapiens, UniProt Q00534); test: Kinase activity screening; assay type: biochemical; details: FX-9 at 2.5 μM, ATP at Km (200 μM)
Method in brief: as §1

EGFR = EGFR (Homo sapiens, UniProt P00533); test: Kinase activity screening; assay type: biochemical; details: FX-9 at 2.5 μM, ATP at Km (10 μM)
Method in brief: as §1

Plk3 = Plk3 (Homo sapiens, UniProt Q9H4B4); test: Kinase activity screening; assay type: biochemical; details: FX-9 at 2.5 μM, ATP at Km (70 μM)
Chain of Plk3 (Q9H4B4 whole entry): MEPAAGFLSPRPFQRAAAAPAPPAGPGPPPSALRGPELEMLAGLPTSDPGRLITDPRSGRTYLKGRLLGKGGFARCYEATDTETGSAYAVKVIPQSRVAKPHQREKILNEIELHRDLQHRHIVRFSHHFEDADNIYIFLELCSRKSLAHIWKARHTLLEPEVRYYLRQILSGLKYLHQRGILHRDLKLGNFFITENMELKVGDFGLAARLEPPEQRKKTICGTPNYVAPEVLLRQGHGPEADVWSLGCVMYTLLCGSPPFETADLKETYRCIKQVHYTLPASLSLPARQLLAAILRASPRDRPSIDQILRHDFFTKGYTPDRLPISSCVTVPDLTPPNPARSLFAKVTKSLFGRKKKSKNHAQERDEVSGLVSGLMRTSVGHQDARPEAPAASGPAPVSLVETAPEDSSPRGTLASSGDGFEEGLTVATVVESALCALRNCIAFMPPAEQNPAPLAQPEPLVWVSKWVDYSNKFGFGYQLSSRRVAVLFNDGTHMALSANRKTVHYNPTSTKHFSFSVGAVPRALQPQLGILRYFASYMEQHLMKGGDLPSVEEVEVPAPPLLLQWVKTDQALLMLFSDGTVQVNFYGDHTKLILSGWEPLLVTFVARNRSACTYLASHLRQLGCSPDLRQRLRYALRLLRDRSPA
Method in brief: as §2

SEM cells = test: WST-1 metabolic activity assay; assay type: cell-based; details: Homo sapiens, 72 h, read-out: metabolic activity
Method in brief: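 Test compound came from a 10 mM DMSO stock. Cells were seeded at 5×10^4/well in triplicate with 5 or 10 μM final compound; controls got matched DMSO. After 72 h at 37°C, 5% CO2, WST-1 was added for a further 3 h. Absorbance was read at 450 nm (reference 620 nm), and metabolic activity given as % of DMSO control.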

MEK1 = MEK1 (Homo sapiens, UniProt Q02750); test: Kinase activity screening; assay type: biochemical; details: FX-9 at 2.5 μM, ATP at Km (10 μM)
Method in brief: as §1

Jurkat cells = test: Apoptosis, Annexin V FITC / propidium iodide flow cytometry; assay type: cell-based, human; details: 5 μM, 72 h, DMSO 18.7%
PI3 Kinase (p110d/p85a) = PI3 Kinase (p110d/p85a) (Homo sapiens, UniProt O00329); test: Kinase activity screening; assay type: biochemical; details: FX-9 at 2.5 μM, ATP at Km (200 μM)
Method in brief: as §1

PKA = PKA (Homo sapiens, UniProt P17612); test: Kinase activity screening; assay type: biochemical; details: FX-9 at 2.5 μM, ATP at Km (10 μM)
Method in brief: as §1

IKKα = IKKα (Homo sapiens, UniProt O15111); test: Kinase activity screening; assay type: biochemical; details: FX-9 at 2.5 μM, ATP at Km (10 μM)
Chain of IKKα (O15111 whole entry): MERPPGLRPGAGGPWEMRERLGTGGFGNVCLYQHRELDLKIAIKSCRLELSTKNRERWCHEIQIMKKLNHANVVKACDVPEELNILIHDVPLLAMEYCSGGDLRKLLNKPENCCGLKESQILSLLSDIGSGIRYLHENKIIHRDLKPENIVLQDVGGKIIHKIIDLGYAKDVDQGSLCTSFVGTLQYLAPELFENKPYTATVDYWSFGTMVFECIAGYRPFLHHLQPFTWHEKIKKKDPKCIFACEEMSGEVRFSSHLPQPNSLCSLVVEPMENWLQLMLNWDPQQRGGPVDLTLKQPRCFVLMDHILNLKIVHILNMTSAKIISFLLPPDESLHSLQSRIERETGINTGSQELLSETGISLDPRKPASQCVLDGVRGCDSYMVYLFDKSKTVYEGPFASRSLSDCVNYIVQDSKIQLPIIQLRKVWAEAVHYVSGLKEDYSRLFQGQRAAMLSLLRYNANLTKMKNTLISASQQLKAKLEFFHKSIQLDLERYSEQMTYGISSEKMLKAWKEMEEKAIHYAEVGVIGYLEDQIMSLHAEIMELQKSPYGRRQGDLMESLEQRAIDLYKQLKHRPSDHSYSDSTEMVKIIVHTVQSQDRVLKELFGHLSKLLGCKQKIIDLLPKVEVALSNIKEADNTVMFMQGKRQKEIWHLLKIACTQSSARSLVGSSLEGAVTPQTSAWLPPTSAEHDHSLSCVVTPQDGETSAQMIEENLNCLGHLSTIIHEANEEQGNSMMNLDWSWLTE
Method in brief: as §1

KDR = KDR (Homo sapiens, UniProt P35968); test: Kinase activity screening; assay type: biochemical; details: FX-9 at 2.5 μM, ATP at Km (90 μM)
Method in brief: as §1

MSK2 = MSK2 (Homo sapiens, UniProt O75676); test: Kinase activity screening; assay type: biochemical; details: FX-9 at 2.5 μM, ATP at Km (45 μM)
Method in brief: as §1

PDGFRβ = PDGFRβ (Homo sapiens, UniProt P09619); test: Kinase activity screening; assay type: biochemical; details: FX-9 at 2.5 μM, ATP at Km (200 μM)
Method in brief: as §1

ASK1 = ASK1 (Homo sapiens, UniProt Q99683); test: Kinase activity screening; assay type: biochemical; details: FX-9 at 2.5 μM, ATP at Km (200 μM)
Method in brief: as §1

CEM cells = test: Proliferation, viable cell count by trypan blue exclusion; assay type: cell-based, human; details: 72 h
Method in brief: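 Human B-ALL (SEM, RS4;11) and T-ALL (Jurkat, CEM) lines were grown with 10% heat-inactivated FBS and penicillin/streptomycin at 37°C, 5% CO2. Cells took test compound at 0.1–5.0 μM (methods: 0.5–5.0 μM) or DMSO for up to 72 h. Viable cells were counted by trypan blue exclusion and expressed relative to control (100%). IC50 came from three separate experiments, each in triplicate.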

cleaved caspase 3 = test: Western blot, RS4; assay type: cell-based, human; details: RS4;11, 2.5 μM and 5.0 μM, 48 h
Method in brief: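 SEM and RS4;11 cells were exposed to 2.5 or 5.0 μM test compound, or DMSO, for 48 h. Lysates of 1–5×10^6 cells were made in RIPA buffer with sonication. Cleaved caspase 3 was detected by western blot on PVDF with near-infrared imaging, using GAPDH as loading control.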

IGF-1R = IGF-1R (Homo sapiens, UniProt P08069); test: Kinase activity screening; assay type: biochemical; details: FX-9 at 2.5 μM, ATP at Km (200 μM)
Method in brief: as §1

recombinant human CK2α1 = recombinant human CK2α1 (Homo sapiens, UniProt P68400); test: CK2 kinase activity assay; assay type: biochemical; details: 60 min
Chain of recombinant human CK2α1 (P68400 whole entry): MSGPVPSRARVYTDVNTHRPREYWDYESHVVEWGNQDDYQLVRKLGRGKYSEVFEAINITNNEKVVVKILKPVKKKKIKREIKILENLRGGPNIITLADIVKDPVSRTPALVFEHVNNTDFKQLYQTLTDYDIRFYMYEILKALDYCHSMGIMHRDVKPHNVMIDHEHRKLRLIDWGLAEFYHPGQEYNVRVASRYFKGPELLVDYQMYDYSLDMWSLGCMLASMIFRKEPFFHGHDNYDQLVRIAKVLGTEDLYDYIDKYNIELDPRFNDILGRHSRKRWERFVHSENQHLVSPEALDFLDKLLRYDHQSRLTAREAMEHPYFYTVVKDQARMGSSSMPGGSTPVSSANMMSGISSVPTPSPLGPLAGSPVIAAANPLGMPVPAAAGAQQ
Method in brief: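 Recombinant human CK2α1 (50 ng) was incubated with 2.5 μg CK2α1 substrate, 10 μM ATP, and test compound, reference inhibitor or DMSO for 60 min at room temperature. ADP-Glo reagent stopped the reaction and depleted remaining ATP. Detection reagent then converted ADP to ATP for luciferase/luciferin luminescence, which tracks the ADP formed as the measure of kinase activity.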

MAPKAP-K2 = MAPKAP-K2 (Homo sapiens, UniProt P49137); test: Kinase activity screening; assay type: biochemical; details: FX-9 at 2.5 μM, ATP at Km (90 μM)
Chain of MAPKAP-K2 (P49137 whole entry): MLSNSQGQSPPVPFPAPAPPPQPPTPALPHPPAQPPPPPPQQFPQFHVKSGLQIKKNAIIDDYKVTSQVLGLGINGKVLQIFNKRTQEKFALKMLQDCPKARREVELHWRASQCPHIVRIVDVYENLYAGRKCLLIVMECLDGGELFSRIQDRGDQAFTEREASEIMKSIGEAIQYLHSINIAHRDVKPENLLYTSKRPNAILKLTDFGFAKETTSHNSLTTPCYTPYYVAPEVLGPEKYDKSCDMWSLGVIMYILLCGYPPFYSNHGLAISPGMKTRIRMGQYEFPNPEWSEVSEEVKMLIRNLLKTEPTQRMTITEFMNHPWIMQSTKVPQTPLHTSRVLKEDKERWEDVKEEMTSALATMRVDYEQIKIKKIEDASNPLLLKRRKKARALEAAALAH
Method in brief: as §1

PKBα = PKBα (Homo sapiens, UniProt P31749); test: Kinase activity screening; assay type: biochemical; details: FX-9 at 2.5 μM, ATP at Km (155 μM)
Chain of PKBα (P31749 whole entry): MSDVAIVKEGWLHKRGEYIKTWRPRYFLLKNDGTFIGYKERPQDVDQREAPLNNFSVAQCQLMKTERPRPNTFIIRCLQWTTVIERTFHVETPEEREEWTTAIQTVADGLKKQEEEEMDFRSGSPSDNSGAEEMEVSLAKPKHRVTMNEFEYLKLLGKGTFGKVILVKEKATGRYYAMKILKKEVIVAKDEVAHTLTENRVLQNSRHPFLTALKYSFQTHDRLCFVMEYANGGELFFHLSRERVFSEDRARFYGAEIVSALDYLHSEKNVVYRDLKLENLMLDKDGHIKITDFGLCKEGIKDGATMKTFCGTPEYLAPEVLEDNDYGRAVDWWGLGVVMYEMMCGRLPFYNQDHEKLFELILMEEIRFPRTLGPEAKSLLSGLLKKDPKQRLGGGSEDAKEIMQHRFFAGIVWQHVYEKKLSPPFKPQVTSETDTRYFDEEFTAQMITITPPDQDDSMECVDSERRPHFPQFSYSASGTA
Method in brief: as §1

CDK7/cyclinH/MAT1 = CDK7/cyclinH/MAT1 (Homo sapiens, UniProt P50613); test: Kinase activity screening; assay type: biochemical; details: FX-9 at 2.5 μM, ATP at Km (90 μM)
Method in brief: as §1

c-RAF = c-RAF (Homo sapiens, UniProt P04049); test: Kinase activity screening; assay type: biochemical; details: FX-9 at 2.5 μM, ATP at Km (120 μM)
Chain of c-RAF (P04049 whole entry): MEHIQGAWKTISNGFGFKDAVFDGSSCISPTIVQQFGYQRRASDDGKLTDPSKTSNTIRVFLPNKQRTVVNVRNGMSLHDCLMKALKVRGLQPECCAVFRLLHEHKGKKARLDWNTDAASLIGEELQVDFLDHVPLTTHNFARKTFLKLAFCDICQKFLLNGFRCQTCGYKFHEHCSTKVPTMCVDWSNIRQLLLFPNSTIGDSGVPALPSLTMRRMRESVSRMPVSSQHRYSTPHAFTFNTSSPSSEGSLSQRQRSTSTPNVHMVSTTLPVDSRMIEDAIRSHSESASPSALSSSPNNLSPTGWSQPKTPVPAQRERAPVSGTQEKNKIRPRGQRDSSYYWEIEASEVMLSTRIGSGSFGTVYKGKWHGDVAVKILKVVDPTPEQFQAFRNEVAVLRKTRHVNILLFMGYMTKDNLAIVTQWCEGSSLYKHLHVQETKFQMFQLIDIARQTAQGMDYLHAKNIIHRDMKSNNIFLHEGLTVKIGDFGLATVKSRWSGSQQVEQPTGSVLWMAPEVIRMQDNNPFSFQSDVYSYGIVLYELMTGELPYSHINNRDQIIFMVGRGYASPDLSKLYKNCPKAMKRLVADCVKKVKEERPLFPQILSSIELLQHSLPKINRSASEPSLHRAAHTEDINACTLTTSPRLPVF
Method in brief: as §2

MLK1 = MLK1 (Homo sapiens, UniProt P80192); test: Kinase activity screening; assay type: biochemical; details: FX-9 at 2.5 μM, ATP at Km (45 μM)
Method in brief: as §1

Kinase activity (% control) (PI3 Kinase (p110a/p85a)): 101 % control
Kinase activity (% control) (Rsk1): 95 % control
Kinase activity (% control) (CDK1/cyclinB): 97 % control
Kinase activity (% control) (JAK2): 111 % control
Kinase activity (% control) (mTOR): 100 % control
Kinase activity (% control) (CK2α2): 95 % control
Kinase activity (% control) (CDK6/cyclinD3): 103 % control
Kinase activity (% control) (EGFR): 101 % control
Kinase activity (% control) (Plk3): 99 % control
Kinase activity (% control) (MEK1): 90 % control
Kinase activity (% control) (PI3 Kinase (p110d/p85a)): 100 % control
Kinase activity (% control) (PKA): 92 % control
Kinase activity (% control) (IKKα): 91 % control
Kinase activity (% control) (KDR): 83 % control
Kinase activity (% control) (MSK2): 89 % control
Kinase activity (% control) (PDGFRβ): 99 % control
Kinase activity (% control) (ASK1): 101 % control
Kinase activity (% control) (IGF-1R): 89 % control
CK2 enzyme activity (recombinant human CK2α1; 10 μM FX-9, 10 μM ATP): not changed significantly
CK2 enzyme activity (recombinant human CK2α1; increasing concentrations, 10 μM ATP): No changes of CK2 enzyme activity
Kinase activity (% control) (MAPKAP-K2): 87 % control
Kinase activity (% control) (PKBα): 98 % control
Kinase activity (% control) (CDK7/cyclinH/MAT1): 91 % control
Kinase activity (% control) (c-RAF): 92 % control
Kinase activity (% control) (MLK1): 84 % control
Compound: Cc1ccc(-c2cc3ccccc3c(N)n2)cc1 [FX-9, 3-(p-Tolyl)isoquinolin-1-amine]
activity at 5 µM (SEM cells): 1.2%
activity at 10 µM (SEM cells): 0.6%
Apoptosis (total of early apoptotic and late apoptotic and necrotic cells) (Jurkat cells): 48.7%
Proliferation compared to control cells (100%) (CEM cells; CEM, 2.5 μM): 24.1%
IC50 (CEM cells; Homo sapiens, CCRF-CEM, read-out: IC50 based on proliferation): 1940 ± 30 nM
cleaved caspase 3 protein (western blot) (cleaved caspase 3): increased amount of cleaved caspase 3

Reference: article PMC6720533 (Biomolecules & Therapeutics, 2019)
